In ChEMBL document CHEMBL4811218, “Discovery and optimization of withangulatin A derivatives as novel glutaminase 1 inhibitors for the treatment of triple-negative breast cancer” (Eur J Med Chem, 2021):
Activity calls are given as the source filed them. No cut-off for these calls is given here.

Tests used:
MDA-MB-231 [1] = experiment: Potency index, ratio of WA IC50 to compound IC50 for antiproliferative activity against human MDA-MB-231 cells after 24 hrs by MTT assay; assay type: functional
In short: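 Ratio calculated from MTT IC50 values in MDA-MB-231 cells. Cells seeded at 5×10^3/well for 24 h, then treated 24 h at 0.078-10 µM with 0.1% DMSO as vehicle. Absorbance read at 570 nm after 4 h MTT and DMSO solubilization. Triplicate wells, at least three repeats.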

MDA-MB-231 [2] = experiment: Induction of apoptosis in human MDA-MB-231 cells assessed as late apoptotic cells at 320 nM incubated for 12 hrs by annexin V-FITC/PI based flow cytometric analysis (reference value: 0.7%); assay type: functional
In short: (§1)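 Cells exposed to compound or 0.1% DMSO for 12 h at 37°C, then resuspended in PBS at 1×10^5 cells/mL. Stained with annexin V-FITC and PI for 20 min at room temperature in the dark, then analysed by flow cytometry. Quadrant percentages reported: lower right early apoptotic, upper right late apoptotic. n = 4, mean ± SD.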

MDA-MB-231 [3] = experiment: Induction of apoptosis in human MDA-MB-231 cells assessed as necrotic cells at 320 nM incubated for 12 hrs by annexin V-FITC/PI based flow cytometric analysis (reference value: 0.1%); assay type: functional; in short: as §1
[4] = Toxicity in BALB/c nude mouse xenografted with human MDA-MB-231 cells assessed as heart tissue damage at 25 to 50 mg/kg, ip administered every 3 days for 4 weeks; assay type: organism-based; details: in vivo, 672 h, dose 25-50 mg/kg
In short: (§2)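 Xenograft-bearing nude mice (MDA-MB-231, s.c. right flank, treated from about 100 mm³) received 25 or 50 mg/kg i.p. every three days for four weeks. At the end mice were euthanized, and visceral organs were fixed in 4% paraformaldehyde for histopathology.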

MDA-MB-231 [5] = experiment: Induction of apoptosis in human MDA-MB-231 cells assessed as necrotic cells at 640 nM incubated for 12 hrs by annexin V-FITC/PI based flow cytometric analysis (reference value: 0.1%); assay type: functional; in short: as §1
MDA-MB-231 [6] = experiment: Inhibition of colony formation in human MDA-MB-231 cells at 160 to 640 nM treated for 24 hrs and incubated for 2 weeks by crystal violet staining based assay; assay type: functional, cell-based; details: dose 160-640 nM
In short: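 MDA-MB-231 cells seeded at 1000 per well and left 24 h. Treated with DMSO vehicle or compound for 24 h, then grown two weeks with medium changed twice weekly. Colonies fixed in 4% paraformaldehyde and stained with 0.05% crystal violet. Result expressed as % of vehicle. n = 4.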

MDA-MB-231 [7] = experiment: Induction of apoptosis in human MDA-MB-231 cells assessed as early apoptotic cells at 160 nM incubated for 12 hrs by annexin V-FITC/PI based flow cytometric analysis (reference value: 1.2%); assay type: functional; in short: as §1
MDA-MB-231 [8] = experiment: Antiproliferative activity against human MDA-MB-231 cells after 24 hrs by MTT assay; assay type: functional, cell-based
[9] = biological target: T1, Glutaminase kidney isoform, mitochondrial (Homo sapiens) (UniProt O94925); experiment: Inhibition of human GLS1 at 10 uM relative to control
T1 sequence (whole entry): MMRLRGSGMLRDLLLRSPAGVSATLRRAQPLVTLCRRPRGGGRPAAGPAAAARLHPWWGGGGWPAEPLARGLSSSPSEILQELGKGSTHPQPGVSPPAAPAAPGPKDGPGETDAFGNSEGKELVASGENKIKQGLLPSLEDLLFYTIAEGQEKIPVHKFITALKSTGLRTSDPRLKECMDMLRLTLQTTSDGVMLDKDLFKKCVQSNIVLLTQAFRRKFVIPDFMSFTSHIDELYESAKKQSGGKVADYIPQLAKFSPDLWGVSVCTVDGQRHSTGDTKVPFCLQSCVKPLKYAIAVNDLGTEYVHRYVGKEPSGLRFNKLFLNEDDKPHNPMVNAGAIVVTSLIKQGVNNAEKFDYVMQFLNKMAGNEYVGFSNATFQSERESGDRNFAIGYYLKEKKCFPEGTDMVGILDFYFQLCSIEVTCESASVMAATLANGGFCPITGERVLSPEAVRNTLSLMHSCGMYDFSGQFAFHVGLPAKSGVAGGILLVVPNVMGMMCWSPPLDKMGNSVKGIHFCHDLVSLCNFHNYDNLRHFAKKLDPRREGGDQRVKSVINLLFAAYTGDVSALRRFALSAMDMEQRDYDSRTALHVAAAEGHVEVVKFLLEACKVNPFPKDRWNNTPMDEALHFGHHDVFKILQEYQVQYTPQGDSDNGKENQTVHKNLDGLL
In short: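 Human GLS1 hydrolase activity measured with a commercial GLS1 inhibitor screening kit, following the manufacturer's protocol. Single-point screening was run at 10 μM.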

[10] = Toxicity in BALB/c nude mouse xenografted with human MDA-MB-231 cells assessed as lung tissue damage at 25 to 50 mg/kg, ip administered every 3 days for 4 weeks; assay type: organism-based; details: in vivo, 672 h, dose 25-50 mg/kg; in short: as §2
MDA-MB-231 [11] = experiment: Antitumor activity against human MDA-MB-231 cells xenografted in BALB/c nude mouse assessed as tumor growth inhibition at 25 to 50 mg/kg, ip administered every 3 days for 4 weeks; assay type: functional, organism-based; details: dose 25-50 mg/kg
In short: (§3)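 Nude mice given 3×10^6 MDA-MB-231 cells in 200 µL PBS, injected subcutaneously into the right flank. Once tumors reached about 100 mm³, mice were randomized into four groups. Dosing was 25 or 50 mg/kg i.p. every three days for four weeks. Tumor volume, tumor weight and body weight were followed. n = 6, mean ± SD.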

MDA-MB-231 [12] = experiment: Induction of apoptosis in human MDA-MB-231 cells assessed as late apoptotic cells at 640 nM incubated for 12 hrs by annexin V-FITC/PI based flow cytometric analysis (reference value: 0.7%); assay type: functional; in short: as §1
MDA-MB-231 [13] = experiment: Antitumor activity against human MDA-MB-231 cells xenografted in BALB/c nude mouse assessed as reduction in tumor volume at 25 to 50 mg/kg, ip administered every 3 days for 4 weeks; assay type: functional, organism-based; details: dose 25-50 mg/kg; in short: as §3
MDA-MB-231 [14] = experiment: Induction of apoptosis in human MDA-MB-231 cells assessed as necrotic cells at 160 nM incubated for 12 hrs by annexin V-FITC/PI based flow cytometric analysis (reference value: 0.1%); assay type: functional; in short: as §1
[15] = Toxicity in BALB/c nude mouse xenografted with human MDA-MB-231 cells assessed as kidney tissue damage at 25 to 50 mg/kg, ip administered every 3 days for 4 weeks; assay type: organism-based; details: in vivo, 672 h, dose 25-50 mg/kg; in short: as §2
[16] = Toxicity in BALB/c nude mouse xenografted with human MDA-MB-231 cells assessed as effect on body weight at 25 to 50 mg/kg, ip administered every 3 days for 4 weeks; assay type: organism-based; details: in vivo, 672 h, dose 25-50 mg/kg; in short: as §3
MDA-MB-231 [17] = experiment: Induction of apoptosis in human MDA-MB-231 cells assessed as viable cells at 640 nM incubated for 12 hrs by annexin V-FITC/PI based flow cytometric analysis (reference value: 98.1%); assay type: functional; details: read-out: Activity; in short: as §1
[18] = Toxicity in BALB/c nude mouse xenografted with human MDA-MB-231 cells assessed as spleen tissue damage at 25 to 50 mg/kg, ip administered every 3 days for 4 weeks; assay type: organism-based; details: in vivo, 672 h, dose 25-50 mg/kg; in short: as §2

CC(=O)O[C@H]1C=C([C@H](C)[C@H]2CC(C)=C(C)C(=O)O2)[C@@]2(C)CC[C@H]3[C@@H](C[C@H]4O[C@]45[C@@H](OC(=O)CCCC(=O)Nc4ccc(N6CCOCC6)c(F)c4)C=CC(=O)[C@]35C)[C@@]12O
Ratio IC50 (MDA-MB-231 [1]): 20 | Activity (MDA-MB-231 [2]): 2.9% | Activity (MDA-MB-231 [3]): 0.1% | Activity [4]: Non-Toxic | Activity (MDA-MB-231 [5]): 0.1% | inhibition (MDA-MB-231 [6]): Active | Activity (MDA-MB-231 [7]): 2.6% | Activity (MDA-MB-231 [8]): Dose-Dependent Effect | IC50 (MDA-MB-231 [8]; MDA-MB-231, 24 h): 320 nM | inhibition [9]: 87.2% | Activity [10]: Non-Toxic | Activity (MDA-MB-231 [11]): Active | Activity (MDA-MB-231 [12]): 11.7% | Activity (MDA-MB-231 [13]): Active | Activity (MDA-MB-231 [14]): 0.2% | Activity [15]: Non-Toxic | Activity [16]: Non-Toxic | viability at 0.64 µM (MDA-MB-231 [17]): 59.7% | Activity [18]: Non-Toxic
